Arr AP2 block = blocks beta-arrestin peptide binding to AP2 adaptin. FITC-arrestin peptide / GST-AP2 beads, flow cytometry; AP2 beta2 appendage carries R879A mutation. inhibition, % at 10 µM. actives 0.31% (n = 340,000). AID 504490;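 active means inhibition above a set limit, near 3 SD of compounds lacking own fluorescence, cut at about 54% in these data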;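 further: plate controls were DMSO wells for no effect and 5 µM unlabelled arrestin peptide for full effect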
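System: GST-AP2 R879A glutathione beads; medium: PBS, Tween 20 0.05%, BSA 0.1%; reagent: fluorescein-tagged arrestin peptide at 50 nM final; schedule: pre-incubation 12 min, peptide binding 1 h, room temperature; detection: flow cytometry, FL1 (488/535 nm); read-out: inhibition as reduced fluorescein signal on beads, percent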
MEKK2 WT-MEK5 = raises or lowers MEK5 binding to wildtype human MEKK2 PB1 domain; bead flow cytometry, Alexa488-MEK5 binding to MEKK2 WT; actives lie on both sides; Q9Y2U5; actives 1.1% (n = 290,000); binding response (% of control), % at 10 µM; in the data active means binding response below about 67% or above about 130%
MEKK3 PB1 HTS = MEKK3-MEK5 PB1 interaction, increase or decrease. bead-based flow cytometry, Alexa488-MEK5 binding to MEKK3; actives lie on both sides; 0 = blocked by unlabeled MEK5, 100 = vehicle. binding response (% of control), % at 10 µM. actives 1.4% (n = 290,000);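 active means binding response more than 3 SD above or below the average of its plate-row segment, actives on both sides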;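 further: Alexa488 bead fluorescence after subtracting the streptavidin-only scavenger bead signal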
Target sequence (Q99759 whole entry, looked up): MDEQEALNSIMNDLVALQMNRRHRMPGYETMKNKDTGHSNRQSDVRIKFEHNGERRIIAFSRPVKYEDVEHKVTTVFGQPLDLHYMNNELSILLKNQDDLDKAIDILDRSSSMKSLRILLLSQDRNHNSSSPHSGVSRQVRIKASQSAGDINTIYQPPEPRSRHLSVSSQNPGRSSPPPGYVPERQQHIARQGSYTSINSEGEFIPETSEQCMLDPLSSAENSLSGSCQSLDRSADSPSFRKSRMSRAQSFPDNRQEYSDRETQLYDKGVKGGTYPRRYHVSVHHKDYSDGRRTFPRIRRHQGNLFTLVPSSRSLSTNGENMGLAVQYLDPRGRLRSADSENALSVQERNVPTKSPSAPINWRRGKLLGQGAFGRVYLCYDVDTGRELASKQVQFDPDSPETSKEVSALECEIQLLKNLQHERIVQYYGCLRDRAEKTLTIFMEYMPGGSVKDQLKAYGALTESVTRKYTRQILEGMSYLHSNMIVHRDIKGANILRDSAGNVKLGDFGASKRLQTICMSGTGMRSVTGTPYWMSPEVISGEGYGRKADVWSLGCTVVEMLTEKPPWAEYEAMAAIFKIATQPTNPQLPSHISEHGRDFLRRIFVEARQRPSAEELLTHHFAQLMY
MEKK2 mut-MEK5 = signal of MEK5 binding to mutant human MEKK2 PB1 domain. bead flow cytometry, Alexa488-MEK5 binding to MEKK2 mutant. percent response, % at 10 µM. actives 0.35% (n = 290,000); in the data active means percent response above about 24%, passing the limit was not always enough
MEKK2wt confirm = raises or lowers MEK5 binding to wildtype human MEKK2, retest. shares compounds with MEKK3 PB1 HTS. bead flow cytometry, Alexa488-MEK5 binding to MEKK2 WT; actives lie on both sides. binding response (% of control), % at 10 µM. actives 2.4% (n = 5,900). AID 1892; in the data active means binding response below about 16% or above about 210%; inactive means in between
MEKK2mut confirm = signal of MEK5 binding to mutant human MEKK2, retest. shares compounds with MEKK3 PB1 HTS. bead flow cytometry, Alexa488-MEK5 binding to MEKK2 mutant. percent response, % at 10 µM. actives 2% (n = 5,900); in the data active means percent response mostly above about 71%, no sharp cut-off; inactive means mostly below about 38%;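 further: higher means compound restores mutant binding toward wildtype level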
MEKK3 confirm = confirmation of inhibitors of MEK5 binding to human MEKK3 | shares compounds with MEKK3 PB1 HTS | bead flow cytometry, Alexa488-MEK5 binding to MEKK3; hits give low values | binding response (% of control), % at 10 µM | actives 1.8% (n = 5,900);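 active means binding response below 72% of control, or above a set upper limit, though filed actives all read lower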;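 further: 100% = DMSO only wells and 0% = binding blocked by excess unlabeled MEK5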
* = called active by the depositor; [ ] = dose if it differs, or a comment. Compounds with a hit are over-represented: about 2.3% of the library has one in this group of screens.

Results for C#CCOCCOCCOCCNc1nc(N2CCN(C(=O)[C@H](CCC(=O)O)n3cc(C(N)Cc4ccc(O)cc4)nn3)CC2)nc(N2CCN(C(=O)[C@H](Cc3cc4ccccc4[nH]3)n3cc(C(N)[C@H](C)CC)nn3)CC2)n1 (stereo not given in full) ?
Arr AP2 block: 2.3; MEKK2 WT-MEK5: 153.0*; MEKK3 PB1 HTS: 112.0; MEKK2 mut-MEK5: 38.0; MEKK2wt confirm: 134.0; MEKK2mut confirm: 20.0; MEKK3 confirm: 102.0

How did CC(=O)c1cccc(NC(=O)C(C)OC(=O)CCC2CCCCC2)c1 (stereo not given) do in these assays?
Arr AP2 block: -4.5

Results for COc1ccc(C2NCCc3c2[nH]c2ccccc32)cc1CN1CCc2cc(OC)c(OC)cc2C1C (stereo not given) ?
Arr AP2 block: 4.0; MEKK2 WT-MEK5: 172.0*; MEKK3 PB1 HTS: 107.0; MEKK2 mut-MEK5: 20.0; MEKK2wt confirm: 216.0*; MEKK2mut confirm: 81.0*; MEKK3 confirm: 117.0

How did COc1cc(/C=C/C(=O)OCC(=O)Nc2c(C)n(C)n(-c3ccccc3)c2=O)ccc1O do in these assays?
Arr AP2 block: -6.5; MEKK2 WT-MEK5: 101.0; MEKK3 PB1 HTS: 101.0; MEKK2 mut-MEK5: -2.0

What do the screens show for `O=C(CSC1=Nc2ccccc2C2=NC(c3ccccc3)C(=O)N12)NC1CCCCC1` (stereo not given)?
Arr AP2 block: 29.0; MEKK2 WT-MEK5: 125.0; MEKK3 PB1 HTS: 124.0*; MEKK2 mut-MEK5: 6.0; MEKK2wt confirm: 101.0; MEKK2mut confirm: 2.0; MEKK3 confirm: 103.0

Results for C[C@H](CO)N1C[C@H](C)[C@@H](CN(C)C(=O)NC2CCCCC2)Oc2c(NS(=O)(=O)c3cn(C)cn3)cccc2C1=O ?
Arr AP2 block: -8.6

Results for Cc1ccc(S(=O)(=O)N/N=C\c2ccc(C)o2)cc1 ?
Arr AP2 block: 2.9; MEKK2 WT-MEK5: 100.0; MEKK3 PB1 HTS: 98.0; MEKK2 mut-MEK5: 1.0

How did Clc1ccc(OCCOCCOc2cccc3cccnc23)c(Br)c1 do in these assays?
Arr AP2 block: -3.1; MEKK2 WT-MEK5: 109.0; MEKK3 PB1 HTS: 137.0*; MEKK2 mut-MEK5: 1.0; MEKK2wt confirm: 111.0; MEKK2mut confirm: 16.0; MEKK3 confirm: 114.0

What do the screens show for `COc1ccccc1CCNS(=O)(=O)CCNC(=O)c1ccc2c(c1)OCO2`?
Arr AP2 block: 3.7

How did S=C1N(c2ccccc2)C(c2ccc(Cl)cc2)N2CCCN12 (stereo not given) do in these assays?
Arr AP2 block: 25.2; MEKK2 WT-MEK5: 113.0; MEKK3 PB1 HTS: 105.0; MEKK2 mut-MEK5: 8.0

Results for COC(=O)c1ccc(N2Cc3ccccc3/C2=N\C(=O)Nc2ccccc2)cc1 ?
Arr AP2 block: 11.1; MEKK2 WT-MEK5: 104.0; MEKK3 PB1 HTS: 137.0*; MEKK2 mut-MEK5: 0.0; MEKK2wt confirm: 101.0; MEKK2mut confirm: 6.0; MEKK3 confirm: 105.0

What do the screens show for `CC(NC(=O)Nc1ccc(F)cc1)C(c1cccs1)N1CCCC1` (stereo not given)?
Arr AP2 block: -0.7; MEKK2 WT-MEK5: 117.0; MEKK3 PB1 HTS: 142.0*; MEKK2 mut-MEK5: 1.0; MEKK2wt confirm: 109.0; MEKK2mut confirm: 3.0; MEKK3 confirm: 105.0

What do the screens show for `O=C1c2cccc3c(N4CCCCC4)ccc(c23)C(=O)N1c1cccc(O)c1`?
Arr AP2 block: 8.4; MEKK2 WT-MEK5: 91.0; MEKK3 PB1 HTS: 100.0; MEKK2 mut-MEK5: -2.0

Results for COC(=O)c1ccc(C(=O)Nc2ccc3c(c2)C(=O)NC3=O)cc1 ?
Arr AP2 block: -6.6; MEKK2 WT-MEK5: 69.0*[inhibitor]; MEKK3 PB1 HTS: 60.0*[inhibitor]; MEKK2 mut-MEK5: -5.0; MEKK2wt confirm: 79.0; MEKK2mut confirm: -11.0; MEKK3 confirm: 83.0

How did Cc1cc(F)ccc1S(=O)(=O)N(CC(=O)N1CCOCC1)CC(=O)N1CCOCC1 do in these assays?
Arr AP2 block: -5.6

Results for CCc1cc2ccc(OC)cc2nc1SCC(=O)Nc1cc(C)on1 ?
Arr AP2 block: -1.2; MEKK2 WT-MEK5: 117.0; MEKK3 PB1 HTS: 123.0*; MEKK2 mut-MEK5: 5.0; MEKK2wt confirm: 98.0; MEKK2mut confirm: -1.0; MEKK3 confirm: 103.0

Bioassay records as filed in PubChem BioAssay.
